Data: ChEMBL document CHEMBL4334445, “Caspase-Dependent Apoptosis in Prostate Cancer Cells and Zebrafish by Corchorusoside C from Streptocaulon juventas” (J Nat Prod, 2019)

What was measured:
[1] = tested on: HT-29; experiment: Cytotoxicity against human HT-29 cells assessed as reduction in cell viability measured after 72 hrs by SRB assay; format: functional, cell-based; settings: HT-29, 72 h
[2] = tested on: HeLa; experiment: Cytotoxicity against human HeLa cells assessed as reduction in cell viability measured after 72 hrs by SRB assay; format: functional, cell-based
[3] = tested on: DU-145; experiment: Cytotoxicity against human DU145 cells assessed as reduction in cell viability measured after 72 hrs by SRB assay; format: functional, cell-based; settings: DU-145, 72 h
[4] = tested on: PC-3; experiment: Cytotoxicity against human PC3 cells assessed as reduction in cell viability measured after 72 hrs by SRB assay; format: functional, cell-based; settings: PC-3, 72 h
[5] = tested on: MDA-MB-231; experiment: Cytotoxicity against human MDA-MB-231 cells assessed as reduction in cell viability measured after 72 hrs by SRB assay; format: functional, cell-based; settings: MDA-MB-231, 72 h
[6] = Toxicity in 24 hrs post fertilized zebrafish embryo assessed as developmental delay at 50 uM measured after 24 hrs by microscopic analysis; set-up: species or system Danio rerio; settings: in vivo
In short: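 Embryos raised at 28 °C to 24 hpf, then exposed to 50 μM in 1% DMSO in water (vehicle control) for 24 h; larvae examined and photographed by light microscopy for developmental morphology.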

SMILES | IC50 [1] [nM] | IC50 [2] [nM] | IC50 [3] [nM] | IC50 [4] [nM] | IC50 [5] [nM] | Activity [6]
CC(=O)O[C@H]1C(=O)[C@@]2(C)[C@H]([C@H](OC(=O)c3ccccc3)[C@]3(O)C[C@H](OC(=O)[C@H](O)[C@@H](NC(=O)c4ccccc4)c4ccccc4)C(C)=C1C3(C)C)[C@]1(OC(C)=O)CO[C@@H]1C[C@@H]2O [PACLITAXEL] | 2 | 5 | 4 | 170 | 100 | 
C[C@@H]1C[C@@H]([C@H](O)CC2CC(=O)NC(=O)C2)C(=O)[C@@H](C)C1 [CYCLOHEXIMIDE] |  |  |  |  |  | Toxic
